Reference: ChEMBL document CHEMBL4138201, “Synthesis and biological evaluation of sulfur-containing shikonin oxime derivatives as potential antineoplastic agents” (Eur J Med Chem, 2018)

How the values were obtained:
MGC-803 = assay: Cytotoxicity against human MGC803 cells after 48 hrs by MTT assay; type: functional, cell-based; details: MGC-803, 48 h
Summary of the method: (§1)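 MTT colorimetric assay. Shikonin and 5-fluorouracil served as reference agents. IC₅₀ obtained by linear regression of each compound's concentration–response curve.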

Bel-7402 = assay: Cytotoxicity against human Bel7402 cells after 48 hrs by MTT assay; type: functional, cell-based; details: Bel-7402, 48 h; summary of the method: as §1
HCT-15 = assay: Cytotoxicity against human HCT15 cells after 48 hrs by MTT assay; type: functional, cell-based; details: HCT-15, 48 h; summary of the method: as §1
MCF7 = assay: Cytotoxicity against human MCF7 cells after 48 hrs by MTT assay; type: functional, cell-based; details: MCF7, 48 h; summary of the method: as §1
[1] = Cytotoxicity against human HSF cells after 48 hrs by MTT assay; type: cell-based; summary of the method: as §1
[2] = Induction of NO release in phosphate buffer at pH 7.4 at 0.1 mM measured after 1 hr in presence of N-acetylcysteine by Griess assay; type: functional
Summary of the method: (§2)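 Percentage of NO released in vitro measured by Griess assay against a standard curve. Incubation in 0.5 mM N-acetylcysteine, read hourly from 1 to 6 h.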

[3] = Induction of NO release in phosphate buffer at pH 7.4 at 0.1 mM measured after 6 hrs in presence of N-acetylcysteine by Griess assay; type: functional; summary of the method: as §2
[4] = Induction of NO release in phosphate buffer at pH 7.4 at 0.1 mM measured after 3 hrs in presence of N-acetylcysteine by Griess assay; type: functional; summary of the method: as §2
[5] = Induction of NO release in phosphate buffer at pH 7.4 at 0.1 mM measured after 5 hrs in presence of N-acetylcysteine by Griess assay; type: functional; summary of the method: as §2
[6] = Induction of NO release in phosphate buffer at pH 7.4 at 0.1 mM measured after 4 hrs in presence of N-acetylcysteine by Griess assay; type: functional; summary of the method: as §2
[7] = Induction of NO release in phosphate buffer at pH 7.4 at 0.1 mM measured after 2 hrs in presence of N-acetylcysteine by Griess assay; type: functional; summary of the method: as §2

With `COc1cc(C(CC=C(C)C)SC(=O)CC(C)C)c(OC)c2c1/C(=N/O)C=C/C2=N\O` (stereo unspecified) the IC50 (MGC-803) was 1490 nM, the IC50 (Bel-7402) was 1650 nM and the IC50 (HCT-15) was 590 nM. For the same molecule, the IC50 (MCF7) was 16.3 µM and the IC50 [1] was over 50 µM.
With `CCCCCCCCCCSC(CC=C(C)C)c1cc(OC)c2c(c1OC)/C(=N/O)C=C/C2=N\O` (stereo unspecified) the IC50 (MGC-803) was 19200 nM, the IC50 (Bel-7402) was 25400 nM and the IC50 (HCT-15) was 7430 nM. It also gave an IC50 (MCF7) of 48.3 µM and an IC50 [1] of over 50 µM.
Molecule `COc1cc(C(CC=C(C)C)SC(=O)c2ccc(F)cc2)c(OC)c2c1/C(=N/O)C=C/C2=N\O` (stereo unspecified) has an IC50 (MGC-803) of 1280 nM, an IC50 (Bel-7402) of 890 nM and an IC50 (HCT-15) of 700 nM. The IC50 (MCF7) was 20.5 µM and the IC50 [1] was over 50 µM.
For `COc1cc(C(CC=C(C)C)SC(=O)c2ccccc2)c(OC)c2c1/C(=N/O)C=C/C2=N\O` (stereo unspecified), the IC50 (MGC-803) was 1280 nM, the IC50 (Bel-7402) was 1200 nM and the IC50 (HCT-15) was 630 nM. The IC50 (MCF7) was 17.4 µM and the IC50 [1] was over 50 µM.
`COc1cc(C(CC=C(C)C)SC(=O)c2ccc([N+](=O)[O-])cc2)c(OC)c2c1/C(=N/O)C=C/C2=N\O` (stereo unspecified) showed an IC50 (MGC-803) of 9300 nM, an IC50 (Bel-7402) of 12600 nM and an IC50 (HCT-15) of 5090 nM. It also gave an IC50 (MCF7) of 44.7 µM and an IC50 [1] of over 50 µM.
`COc1cc(C(CC=C(C)C)SCCC(C)C)c(OC)c2c1/C(=N/O)C=C/C2=N\O` (stereo unspecified) gave an Activity [2] of 0.023%, an Activity [3] of 0.024% and an Activity [4] of 0.033%. It also gave an IC50 (MGC-803) of 3360 nM, an IC50 (Bel-7402) of 5430 nM and an Activity [5] of 0.029%. The Activity [6] was 0.038%, the Activity [7] was 0.027% and the IC50 (HCT-15) was 1140 nM. For the same molecule, the IC50 (MCF7) was 27.2 µM and the IC50 [1] was over 50 µM.
`COc1ccc(C(=O)S[C@@H](CC=C(C)C)c2cc(OC)c3c(c2OC)/C(=N/O)C=C/C3=N\O)cc1OC` showed an IC50 (MGC-803) of 1120 nM, an IC50 (Bel-7402) of 850 nM and an IC50 (HCT-15) of 380 nM. For the same molecule, the IC50 (MCF7) was 15.2 µM and the IC50 [1] was over 50 µM.
